Source: PubChem BioAssay
TAAR1 ag – human TAAR1 agonism; CHO RD-HGA16 TAAR1, Fluo-8 calcium fluorescence; vehicle wells 0%, saturating PEA agonist 100%; activation, % at 3 µM; actives 0.99% (n = 360,000); AID 624467;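 active = activation above the mean activation of all test compounds in the run plus 3 SD, cut at about 38% in these data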
Target sequence (Q96RJ0 whole entry, looked up): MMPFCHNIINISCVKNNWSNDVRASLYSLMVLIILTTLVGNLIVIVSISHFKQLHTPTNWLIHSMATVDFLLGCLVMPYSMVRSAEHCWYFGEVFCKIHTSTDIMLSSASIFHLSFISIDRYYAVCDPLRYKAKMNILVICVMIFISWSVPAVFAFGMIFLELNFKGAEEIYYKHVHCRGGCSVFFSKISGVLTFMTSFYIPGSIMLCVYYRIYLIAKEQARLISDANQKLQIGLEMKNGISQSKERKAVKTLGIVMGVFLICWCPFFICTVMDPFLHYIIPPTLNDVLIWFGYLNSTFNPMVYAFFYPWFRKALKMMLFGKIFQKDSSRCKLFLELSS
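Repeats: no replicates (n 1) | Material: CHO-derived RD-HGA16 cells with stable Gα16 and human TAAR1 | Technique: Kinetic Fluo-8 calcium fluorescence | Schedule: 17-24 h seeding, 75 min 37 °C dye, 30 min RT | Evaluation: % activation from peak over basal fluorescence ratio, DMSO-to-PEA scaled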
OXTR potentiator – potentiates the human oxytocin receptor response. P30559. CHO-OTR cells, Fluo-8 calcium fluorescence, potentiator mode; 0% = oxytocin EC15, 100% = EC100. activation, % at 3 µM. actives 0.061% (n = 320,000). AID 2445;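 active = activation above that plate's cutoff, the mean activation of tested compounds plus 3 SD, cut at about 6.6% in these data, passing the limit was not always enough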
Target sequence (P30559 whole entry, looked up): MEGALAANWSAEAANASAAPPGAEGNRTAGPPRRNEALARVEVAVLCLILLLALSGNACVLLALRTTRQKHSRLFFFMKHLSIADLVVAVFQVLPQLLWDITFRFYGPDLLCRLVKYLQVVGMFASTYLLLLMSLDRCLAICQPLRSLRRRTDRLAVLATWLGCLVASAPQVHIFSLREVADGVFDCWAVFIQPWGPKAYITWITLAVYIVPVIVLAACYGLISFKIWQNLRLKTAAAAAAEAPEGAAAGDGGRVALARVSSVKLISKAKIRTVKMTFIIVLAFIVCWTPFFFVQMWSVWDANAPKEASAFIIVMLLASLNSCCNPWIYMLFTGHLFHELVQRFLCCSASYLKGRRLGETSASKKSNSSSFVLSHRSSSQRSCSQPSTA
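Assay system: CHO cell line stably expressing human OTR. Reagent: EC15 oxytocin agonist. Dosing: single dose, 3.0 µM nominal final compound concentration. Timing: compound 6 min at room temperature before oxytocin, 100 s read. Signal: kinetic Fluo-8 calcium fluorescence. Controls: oxytocin EC15 low and EC100 high.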
TAAR1 antag – human TAAR1 antagonism; AID 624466; CHO RD-HGA16 TAAR1, Fluo-8 calcium fluorescence, antagonist; Q96RJ0; actives 1.5% (n = 360,000); inhibition, % at 3 µM;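 active = inhibition above a per-plate cutoff, the mean inhibition of test compounds on that plate plus 3 SD, cut at about 49% in these data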
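Test system: hTAAR1-expressing CHO RD-HGA16 cells, Gα16-coupled; Probe or stimulus: EC80 β-phenethylamine stimulus; Compound dosing: single nominal final test compound concentration of 3 µM; Timing: 140 s kinetic read after compound, 140 s after agonist; Signal: Fluo-8 calcium-sensitive fluorescence; Measure: % inhibition of agonist calcium response; Controls: DMSO and EC80 PEA controls.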
OXTR ag – human OXTR agonism; CHO-OTR cells, Fluo-8 calcium fluorescence; normalized: DMSO 0%, oxytocin 100%; P30559; activation, % at 3 µM; actives 0.32% (n = 320,000);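 active = activation above the mean of all tested compounds plus 3 SD, cutoff set per screening run, cut at about 20% in these data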;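 also: peak over basal fluorescence ratio from a 100 s FLIPR kinetic read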
V1R ag counter – activates human V1a receptor in oxytocin agonist counter-screen; P37288; CHO-V1R cells, Fluo-8 calcium fluorescence, agonist mode; 0% DMSO, 100% 3 nM vasopressin; activation, % at 3 µM; actives 0.25% (n = 320,000);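 active = activation above the mean activation of all tested compounds plus 3 SD, per screening run, cut at about 20% in these data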;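 also: signal is peak over basal fluorescence ratio across a 100 second FLIPR read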
nonsel antag count – counter-screen for TAAR1 antagonists: nonselective antagonists; shares compounds with TAAR1 antag; counterscreen cell line, calcium fluorescence, antagonist mode; inhibition, % at 3 µM; actives 77% (n = 2,400); in the data active = inhibition above about 22%;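 also: CHO-Ga16 host cells stimulated with ATP at an EC80 level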
TAAR1 ant conf – confirmation of human TAAR1 antagonists; shares compounds with TAAR1 antag; TAAR1-expressing cells, fluorescence antagonist read-out; inhibition, % at 3 µM; actives 40% (n = 2,400); in the data active = inhibition above about 49%;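 also: CHO-Ga16 host cells challenged with agonist PEA near its EC80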
Ga16 nonsel ag – nonselective Ga16 agonism, counter-screen | shares compounds with TAAR1 antag | Ga16-expressing cells, calcium fluorescence, agonist counterscreen | activation, % at 3 µM | actives 18% (n = 2,400); in the data active = activation above about 12%
TAAR1 ag counter – activates human TAAR1 in antagonist counter-screen; AID 651955; activation, % at 3 µM; hTAAR1 cell line, fluorescence activation, agonist mode; shares compounds with TAAR1 antag; actives 2% (n = 2,400); in the data active = activation above about 37%;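 also: CHO cells stably expressing TAAR1 with calcium dye readout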
Hits are given with their value; - = inactive; . = no result shown. This is a sample that favours compounds with a hit; in the whole collection about 2.3% have one here.

SMILES	TAAR1 ag	OXTR potentiator	TAAR1 antag	OXTR ag	V1R ag counter	nonsel antag count	TAAR1 ant conf	Ga16 nonsel ag	TAAR1 ag counter
COc1cc(NC(=O)c2cccc(NC3=NC4CS(=O)(=O)CC4S3)c2)cc(OC)c1OC (stereo unspecified)	-	-	-	-	-	.	.	.	.
O=C(Nc1ccccc1)c1cccc(N2C(=O)C3C4CC(C(Br)C4Br)C3C2=O)c1 (stereo unspecified)	-	-	72	-	-	38	64	19	-
Cc1ccccc1Nc1nnc(SCc2cc([N+](=O)[O-])cc3c2OCOC3)s1	.	-	.	-	-	.	.	.	.
O=C(NCc1cc([N+](=O)[O-])ccc1O)c1cc(-c2ccncc2)nc2ccccc12	-	-	66.6	-	-	31.6	56.4	-	-
Cc1ccc(SCc2cc(=O)n3[nH]c(C)nc3n2)cc1	-	-	-	-	-	.	.	.	.
CC(C)Cc1ccc([C@H](C)C(=O)O)cc1	-	-	-	-	-	.	.	.	.
O=C(COCC(=O)N1CCOCC1)N1CCOCC1	-	-	-	-	-	.	.	.	.
COc1ccc(OC)c(/C=N/Nc2cc(C)nc(N3CCOCC3)n2)c1	-	-	-	-	-	.	.	.	.
CCN1CCC(CNCc2cn(-c3ccc(OC)cc3)nc2-c2ccccc2Cl)C1 (stereo unspecified)	-	-	-	-	-	.	.	.	.
CC(C)(C)c1cc(NC(=O)c2ccc(OC3CCCC3)cc2)no1	-	-	51	-	-	25	-	-	-
COc1ccccc1CC(=O)Nc1ccc(-c2nnc(-c3ccco3)o2)cc1	-	-	-	-	-	.	.	.	.
COc1ccc(NC(=O)N(Cc2cc3cc(OC)ccc3[nH]c2=O)CC2CCCO2)cc1 (stereo unspecified)	-	-	56	-	-	27	-	-	-
O=C(N/N=C/c1ccc2ncccc2c1)c1cc(-c2cccs2)nc2ccccc12	-	-	57	-	-	27	-	-	-
COc1ccc(CCNC(=O)C(=O)NCC2OCCN2C(=O)c2ccc(Cl)cc2)cc1 (stereo unspecified)	-	-	60	-	-	22	-	-	-
O=C1N[C@@H](c2ccccc2)COC(=O)[C@H](Cc2ccc(F)cc2)CC/C=C/C[C@H]1CC(=O)N(CCO)Cc1ccccc1	-	-	61	-	-	32	-	13	-
COc1cc(Nc2cccc(-c3ccccc3)n2)cc(OC)c1OC	-	.	-	.	.	.	.	.	.
O=C1/C(=C\c2ccccc2)CN(C(=O)CCN2CCCCC2)C/C1=C/c1ccccc1	-	.	-	.	.	.	.	.	.
Cc1ncc(CO)c2c1Oc1nc(-c3ccccc3)nc(SCC(=O)N(C)c3ccccc3)c1C2	-	-	62	-	-	27	-	-	-
O=C(NCCc1ccccc1)c1ccccc1Cl	-	-	-	-	-	.	.	.	.
C=CCn1c(SCC(=O)N(CC)CC)nc(O)cc1=O	-	-	-	-	-	.	.	.	.
O=C1NC[C@H](CCCCN2C[C@H](Cc3ccccc3)N(CCc3ccc(O)cc3)C(=O)C2=O)N(CCc2ccccc2)C1=O	-	.	-	.	.	.	.	.	.
CC(C)(C)OC(=O)C[C@H]1C/C=C\C[C@H](CC(=O)N(CCO)Cc2ccccc2)C(=O)N[C@@H](c2ccccc2)COC1=O	-	-	56	-	-	30	-	-	-
O=C(Cc1ccccc1F)Nc1nc(-c2ccc(F)cc2)cs1	-	-	74	-	-	30	59	-	-
O=C(Nc1cccc(/C=C/c2ccccn2)c1)c1ccc(-n2cncn2)c([N+](=O)[O-])c1	-	-	73	-	-	40	61	14	-
Cc1ccccc1OCC(=O)NNC(=O)C1CCN(c2ncnc3sc(C)c(C)c23)CC1	-	-	69.9	-	-	38.8	56.5	13.5	-
SMILES	TAAR1 ag	OXTR potentiator	TAAR1 antag	OXTR ag	V1R ag counter	nonsel antag count	TAAR1 ant conf	Ga16 nonsel ag	TAAR1 ag counter
O=C(NC1CCCc2ccccc21)C1CCC(CNS(=O)(=O)c2cccc3nsnc23)CC1 (stereo unspecified)	-	-	57	-	-	-	-	-	-
COc1ccc(NC(=O)c2cc(-c3cc(Cl)ccc3O)n[nH]2)c(OC)c1	-	-	-	-	-	.	.	.	.
COc1ccc(C2=NOC(Cn3nc(C(=O)NCC4CC4)cc3-c3ccccc3)C2)cc1 (stereo unspecified)	-	-	72	-	-	34	49	-	-
COc1ccccc1NC(=O)C1CCCN(S(=O)(=O)c2ccc(-n3cnnn3)cc2)C1 (stereo unspecified)	-	-	-	-	-	.	.	.	.
COc1ccc(C)cc1S(=O)(=O)N1CCCC(C(=O)NC2CC2)C1 (stereo unspecified)	-	-	-	-	-	.	.	.	.
O=C(COC(=O)CNS(=O)(=O)c1ccc(Br)cc1Cl)NCCc1ccccc1	-	-	-	-	-	.	.	.	.
Cc1cc(Br)c(OCc2ccc(C(=O)N/N=C/c3ccc[nH]3)cc2)c(Br)c1	.	-	.	-	-	-	.	-	.
CCN(CC)c1ccc(C(=O)NNC(=O)C2CCN(c3ncnc4sc(C)c(C)c34)CC2)cc1	-	.	56.1	.	.	25.9	-	-	-
O=C1Nc2ccccc2-n2nnnc2C1N1CCc2ccccc2C1 (stereo unspecified)	-	.	-	.	.	.	.	.	.
O=C(c1cc(-c2cccs2)nn1-c1ccccc1)N1CCN(S(=O)(=O)c2ccccc2)CC1	-	-	68	-	-	30	52	-	-
O=C(/C=C/c1ccccc1)Nc1cccc(C(=O)NCCc2ccccc2)c1	-	.	68	.	.	37	57	-	-
COc1ccccc1/C=C/C(=O)NC(=S)N1CCN(C)CC1	-	.	-	.	.	.	.	.	.
COC(=O)N[C@@H]1C[C@H]2[C@@H]3CC[C@H]4C[C@@H](OC)CC[C@]4(C)[C@H]3CC[C@]12C	-	-	55	-	-	-	-	-	-
Cc1ccc(C(=O)Nc2cccc(C(=O)N/N=C/c3ccccc3F)c2)cc1	-	-	65	-	-	30	-	-	-
Cc1cc(OCC(=O)Nc2ccc(N3CCN(C(=O)c4ccco4)CC3)cc2)cc(C)c1Cl	-	-	86	-	-	51	71	18	-
Cc1ccc(C)c(N2CCN(C(=O)C34CC5CC(C3)CC(n3nnc(C)n3)(C5)C4)CC2)c1	-	-	59	-	-	35	-	-	-
COc1ccc(S(=O)(=O)n2cnc(C)c2)cc1	-	-	-	-	-	.	.	.	.
C=CCO/N=C(/C)c1ccc(Oc2cnccn2)cc1	-	-	-	-	-	.	.	.	.
CN(C)S(=O)(=O)c1ccc(C(=O)Nc2nc(-c3cccs3)cs2)cc1	-	-	53.8	-	-	32.6	-	11.8	-
